Data reported in the array DNA melting data of Ke et al. (doi:10.1101/2024.01.08.574731).

Legend:
[1] = melting temperature; fluorescence melt of hairpins on a sequencing array, two-state fit, raised by 9.35 °C to match UV melts; conditions: sodium 0.088 M
In short: (§1)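 Hairpins were imaged by Cy3 fluorescence on a sequenced MiSeq flow cell with annealed Cy3 and quencher oligos, in 50 mM Na-HEPES pH 8.0, 25 mM NaCl, in 2.5 °C steps up to 60 °C. Bootstrapped two-state fits of normalised signals gave melting temperature and folding enthalpy. Four replicates were combined by inverse variance, and fitted temperatures were raised by 9.35 °C to match UV melts.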

[2] = folding enthalpy; higher = less favourable; fluorescence melt of hairpins on a sequencing array, two-state fit; conditions: sodium 0.088 M
In short: as §1

GTTAAACGAAAGTTCAAC (((.(((....))).)))
Tm [1]: 30.3 °C
folding enthalpy [2]: -22.6 kcal/mol

GTTAAAGGAAACTTTAGC (.(((((....))))).)
Tm [1]: 27.6 °C
folding enthalpy [2]: -20.6 kcal/mol

GTTAACGAAAGTTACAAC ((((((....)))..)))
Tm [1]: 25.6 °C
folding enthalpy [2]: -12.3 kcal/mol

GTTAACGAAAGTTTAAC ((((((....))).)))
Tm [1]: 34.6 °C
folding enthalpy [2]: -17 kcal/mol

GTTAACGGAAACGTCAAC (((.(((....))).)))
Tm [1]: 34.2 °C
folding enthalpy [2]: -15.2 kcal/mol

GTTAAGCGAAAGCTGAAC (((.(((....))).)))
Tm [1]: 48.2 °C
folding enthalpy [2]: -23.2 kcal/mol

GTTAAGGGAAACCTTAAC (((((((....)))))))
Tm [1]: 50.5 °C
folding enthalpy [2]: -39.2 kcal/mol

GTTAAGGGAAACCTTGAC ((.((((....)))).))
Tm [1]: 37.4 °C
folding enthalpy [2]: -29.3 kcal/mol

GTTAAGTCGAAAGACAAC (((..(((....))))))
Tm [1]: 27.8 °C
folding enthalpy [2]: -13.4 kcal/mol

GTTACCGAAAGGTAAAAC ((((((....)))..)))
Tm [1]: 34.7 °C
folding enthalpy [2]: -13.2 kcal/mol

GTTACCGAAAGGTGAAAC ((((((....)))..)))
Tm [1]: 27.5 °C
folding enthalpy [2]: -9.44 kcal/mol

GTTACCGAAAGGTTAAC ((((((....))).)))
Tm [1]: 41.9 °C
folding enthalpy [2]: -15.4 kcal/mol

GTTACCGGAAACGGTGAC ((.((((....)))).))
Tm [1]: 51.2 °C
folding enthalpy [2]: -30.4 kcal/mol

GTTACGACGAAAGTCAAC (((..(((....))))))
Tm [1]: 25.5 °C
folding enthalpy [2]: -12.3 kcal/mol

GTTACGCGAAAGCGAAAC (((.(((....))).)))
Tm [1]: 51.1 °C
folding enthalpy [2]: -23.5 kcal/mol

GTTACTGGAAACGGTAAC (((((.(....).)))))
Tm [1]: 43.9 °C
folding enthalpy [2]: -32.2 kcal/mol

GTTAGACCGAAAGGTAAC (((..(((....))))))
Tm [1]: 30.2 °C
folding enthalpy [2]: -11.2 kcal/mol

GTTAGAGGAAACTCTAAC (((((((....)))))))
Tm [1]: 51.6 °C
folding enthalpy [2]: -39.7 kcal/mol

GTTAGAGGAAACTCTGAC ((.((((....)))).))
Tm [1]: 37.1 °C
folding enthalpy [2]: -31.4 kcal/mol

GTTAGAGGAAACTTTAAC ((((.((....)).))))
Tm [1]: 27.5 °C
folding enthalpy [2]: -15.5 kcal/mol

GTTAGCACGAAAGTGAAC (((..(((....))))))
Tm [1]: 27 °C
folding enthalpy [2]: -11.6 kcal/mol

GTTAGCGAAAGCTCTAAC ((((((....)))..)))
Tm [1]: 25.6 °C
folding enthalpy [2]: -8.83 kcal/mol

GTTAGCGAAAGCTGAAC ((((((....))).)))
Tm [1]: 38.4 °C
folding enthalpy [2]: -13.2 kcal/mol

GTTAGCGAAAGCTTAAC ((((((....))).)))
Tm [1]: 42.8 °C
folding enthalpy [2]: -13.9 kcal/mol

GTTAGGCCGAAAGGCAAC (((..(((....))))))
Tm [1]: 32.1 °C
folding enthalpy [2]: -9.31 kcal/mol

GTTAGGGAAACCTAAC ((((((....))))))
Tm [1]: 48.4 °C
folding enthalpy [2]: -30.8 kcal/mol

GTTAGGGGAAACCCTGAC ((.((((....)))).))
Tm [1]: 45.6 °C
folding enthalpy [2]: -28.4 kcal/mol

GTTAGGGGAAACCTTAAC ((((.((....)).))))
Tm [1]: 33.4 °C
folding enthalpy [2]: -22.3 kcal/mol

GTTAGTGAAAACTAAC ((((((....))))))
Tm [1]: 49.3 °C
folding enthalpy [2]: -33.4 kcal/mol

GTTAGTGGAAACACTAGC (.(((((....))))).)
Tm [1]: 40 °C
folding enthalpy [2]: -21.1 kcal/mol

GTTAGTGGAAACACTGAC ((.((((....)))).))
Tm [1]: 44.7 °C
folding enthalpy [2]: -24.2 kcal/mol

GTTATACGAAAGTACAAC (((.(((....))).)))
Tm [1]: 33.2 °C
folding enthalpy [2]: -17.4 kcal/mol

GTTATCACGAAAGTGAAC (((..(((....))))))
Tm [1]: 28.5 °C
folding enthalpy [2]: -10.2 kcal/mol

GTTATCGGAAACGATGAC ((.((((....)))).))
Tm [1]: 47.1 °C
folding enthalpy [2]: -25.2 kcal/mol

GTTATGGGAAACCACAAC (((.(((....))).)))
Tm [1]: 29.2 °C
folding enthalpy [2]: -14.9 kcal/mol

GTTATGGGAAACCGTAAC ((((.((....)).))))
Tm [1]: 44.2 °C
folding enthalpy [2]: -33.2 kcal/mol

GTTCAAGGAAACTTGGAC ((.((((....)))).))
Tm [1]: 43.7 °C
folding enthalpy [2]: -20.7 kcal/mol

GTTCACACGAAAGTGAAC (((..(((....))))))
Tm [1]: 49.2 °C
folding enthalpy [2]: -23.8 kcal/mol
